Test results: ChEMBL document CHEMBL5696442, “Discovery of type II inhibitors of TGFβ-activated kinase 1 (TAK1) and mitogen-activated protein kinase kinase kinase kinase 2 (MAP4K2)” (J Med Chem, 2015)
Active and inactive are the calls of the source. The calls are words filed in the database; no cut-off is given here.

Assays:
[1] = biological target: T1, Mitogen-activated protein kinase 8 (Homo sapiens, UniProt P45983); assay: Inhibition of JNK1 Lys2 labeling site in human Huh-7 cell lysate at 1 uM by KiNativ Profiling analysis relative to control; assay type: subcellular
[2] = tested on: GEN2.2; assay: Inhibition of CL097 induced p38 phosphorylation level in human GEN2.2 cells at 1 uM preincubated with compound for 1 hr followed by CL097 stimulation and measured after 30 mins by Western blot analysis; assay type: functional, cell-based
In short: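 Gen2.2 cells were pretreated with compound at 1 μM for 1 h, then stimulated with CL097 for 30 min. Lysates were analysed by Western blot for phosphorylation of p105, p38 and JNK1/2.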

[3] = biological target: Ephrin type-A receptor 2 (Homo sapiens, UniProt P29317); assay: Inhibition of EphA2 ACT labeling site in human Huh-7 cells at 1 uM by KiNativ Profiling analysis relative to control; assay type: cell-based
[4] = biological target: T1, Mitogen-activated protein kinase 8; assay: Inhibition of JNK1 Lys2 labeling site in human A-375 cells at 5 uM by KiNativ Profiling analysis relative to control; assay type: cell-based
[5] = biological target: Mitogen-activated protein kinase 9 (Homo sapiens, UniProt P45984); assay: Inhibition of JNK2 Lys2 labeling site in human A-375 cells at 5 uM by KiNativ Profiling analysis relative to control; assay type: cell-based
[6] = biological target: Tyrosine-protein kinase Fyn (Homo sapiens) (UniProt P06241); assay: Inhibition of FYN ACT labeling site in human A-375 cells at 0.5 uM by KiNativ Profiling analysis relative to control; assay type: cell-based
[7] = biological target: MAP/microtubule affinity-regulating kinase 3 (Homo sapiens) (UniProt P27448); assay: Inhibition of MARK3 Lys1 labeling site in human A-375 cells at 5 uM by KiNativ Profiling analysis relative to control; assay type: cell-based
[8] = biological target: Cyclin-dependent kinase 11B (Homo sapiens) (UniProt P21127); assay: Inhibition of PITSLRE Lys2 labeling site in human A-375 cells at 5 uM by KiNativ Profiling analysis relative to control; assay type: cell-based
[9] = biological target: Serine/threonine-protein kinase VRK2 (Homo sapiens) (UniProt Q86Y07); assay: Inhibition of VRK2 Lys2 labeling site in human A-375 cells at 5 uM by KiNativ Profiling analysis relative to control; assay type: cell-based
[10] = biological target: Cyclin-dependent kinase 6 (Homo sapiens) (UniProt Q00534); assay: Inhibition of CDK6 Lys2 labeling site in human A-375 cells at 0.5 uM by KiNativ Profiling analysis relative to control; assay type: cell-based
In short: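 Live A375 melanoma cells were treated with compound at 5 or 0.5 μM. The cells were then lysed, and the lysates were labeled with a lysine-reactive ATP or ADP-biotin acyl probe (KiNativ). Inhibition is the compound's protection of each kinase labeling-site peptide from probe labeling, relative to untreated control.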

[11] = biological target: Serine/threonine-protein kinase PLK1 (Homo sapiens) (UniProt P53350); assay: Inhibition of PLK1 Lys1 labeling site in human A-375 cells at 0.5 uM by KiNativ Profiling analysis relative to control; assay type: cell-based
[12] = biological target: Serine/threonine-protein kinase SIK3 (Homo sapiens) (UniProt Q9Y2K2); assay: Inhibition of QSK Lys2 labeling site in human A-375 cells at 0.5 uM by KiNativ Profiling analysis relative to control; assay type: cell-based
[13] = biological target: T2, Kinase suppressor of Ras 1 (Homo sapiens) (UniProt Q8IVT5); assay: Inhibition of KSR1 ACT labeling site harbouring SKNVFYDNGK in human A-375 cells at 0.05 uM by KiNativ Profiling analysis relative to control; assay type: cell-based
T2 sequence (whole entry): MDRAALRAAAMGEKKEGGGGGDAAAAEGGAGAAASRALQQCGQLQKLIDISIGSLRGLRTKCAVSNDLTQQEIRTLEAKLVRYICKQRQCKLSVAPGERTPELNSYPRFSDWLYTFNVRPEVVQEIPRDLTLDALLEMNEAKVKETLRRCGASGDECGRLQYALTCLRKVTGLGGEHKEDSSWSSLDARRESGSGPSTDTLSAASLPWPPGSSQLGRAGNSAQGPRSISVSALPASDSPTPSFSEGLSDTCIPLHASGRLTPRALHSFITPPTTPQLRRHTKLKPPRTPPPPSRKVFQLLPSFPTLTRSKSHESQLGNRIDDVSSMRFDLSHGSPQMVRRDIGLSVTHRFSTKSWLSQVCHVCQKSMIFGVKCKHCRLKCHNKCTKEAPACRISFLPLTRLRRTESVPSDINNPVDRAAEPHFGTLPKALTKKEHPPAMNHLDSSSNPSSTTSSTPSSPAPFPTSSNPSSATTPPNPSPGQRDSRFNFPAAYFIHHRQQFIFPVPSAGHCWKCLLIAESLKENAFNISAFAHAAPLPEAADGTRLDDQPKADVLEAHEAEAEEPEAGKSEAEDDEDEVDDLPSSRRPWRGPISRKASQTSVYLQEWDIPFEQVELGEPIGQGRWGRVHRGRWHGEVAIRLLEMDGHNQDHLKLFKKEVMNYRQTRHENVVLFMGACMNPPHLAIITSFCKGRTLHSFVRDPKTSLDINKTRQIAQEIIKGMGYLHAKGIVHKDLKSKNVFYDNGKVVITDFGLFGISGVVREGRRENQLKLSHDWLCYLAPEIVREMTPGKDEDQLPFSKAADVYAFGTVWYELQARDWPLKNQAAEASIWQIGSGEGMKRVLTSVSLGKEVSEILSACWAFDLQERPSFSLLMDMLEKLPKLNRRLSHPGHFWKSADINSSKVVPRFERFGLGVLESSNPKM

[14] = Inhibition of p70S6K Lys2 labeling site in human A-375 cells at 0.05 uM by KiNativ Profiling analysis relative to control; conditions: condition cancer

T1 sequence (P45983 whole entry): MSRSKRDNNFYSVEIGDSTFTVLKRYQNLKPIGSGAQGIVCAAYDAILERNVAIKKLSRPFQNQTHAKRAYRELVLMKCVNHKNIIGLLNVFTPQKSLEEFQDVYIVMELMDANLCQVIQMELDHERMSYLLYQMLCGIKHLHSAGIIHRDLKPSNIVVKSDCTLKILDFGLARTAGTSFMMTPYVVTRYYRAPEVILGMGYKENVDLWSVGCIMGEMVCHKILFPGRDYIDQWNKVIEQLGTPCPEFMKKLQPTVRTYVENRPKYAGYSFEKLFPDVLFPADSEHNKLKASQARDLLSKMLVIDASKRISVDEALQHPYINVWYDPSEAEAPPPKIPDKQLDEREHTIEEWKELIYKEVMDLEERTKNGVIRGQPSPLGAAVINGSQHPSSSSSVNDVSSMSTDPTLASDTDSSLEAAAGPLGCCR
Serine/threonine-protein kinase PLK1 (Homo sapiens), sequence (P53350 whole entry): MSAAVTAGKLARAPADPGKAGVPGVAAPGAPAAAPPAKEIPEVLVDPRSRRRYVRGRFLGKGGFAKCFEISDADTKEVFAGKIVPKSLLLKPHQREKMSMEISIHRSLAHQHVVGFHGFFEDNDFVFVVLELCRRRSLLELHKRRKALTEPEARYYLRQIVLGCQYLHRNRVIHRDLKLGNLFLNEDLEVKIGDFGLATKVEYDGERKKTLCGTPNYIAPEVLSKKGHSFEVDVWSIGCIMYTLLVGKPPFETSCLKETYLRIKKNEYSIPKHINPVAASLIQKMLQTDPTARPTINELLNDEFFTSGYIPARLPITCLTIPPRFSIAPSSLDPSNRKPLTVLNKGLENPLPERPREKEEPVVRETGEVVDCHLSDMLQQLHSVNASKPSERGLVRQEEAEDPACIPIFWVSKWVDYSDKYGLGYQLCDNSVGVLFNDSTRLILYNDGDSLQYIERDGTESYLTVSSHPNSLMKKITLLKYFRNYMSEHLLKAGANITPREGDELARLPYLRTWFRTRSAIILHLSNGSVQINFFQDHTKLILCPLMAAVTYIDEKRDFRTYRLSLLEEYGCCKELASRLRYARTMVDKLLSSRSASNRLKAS
Serine/threonine-protein kinase SIK3 (Homo sapiens), sequence (Q9Y2K2 whole entry, looked up): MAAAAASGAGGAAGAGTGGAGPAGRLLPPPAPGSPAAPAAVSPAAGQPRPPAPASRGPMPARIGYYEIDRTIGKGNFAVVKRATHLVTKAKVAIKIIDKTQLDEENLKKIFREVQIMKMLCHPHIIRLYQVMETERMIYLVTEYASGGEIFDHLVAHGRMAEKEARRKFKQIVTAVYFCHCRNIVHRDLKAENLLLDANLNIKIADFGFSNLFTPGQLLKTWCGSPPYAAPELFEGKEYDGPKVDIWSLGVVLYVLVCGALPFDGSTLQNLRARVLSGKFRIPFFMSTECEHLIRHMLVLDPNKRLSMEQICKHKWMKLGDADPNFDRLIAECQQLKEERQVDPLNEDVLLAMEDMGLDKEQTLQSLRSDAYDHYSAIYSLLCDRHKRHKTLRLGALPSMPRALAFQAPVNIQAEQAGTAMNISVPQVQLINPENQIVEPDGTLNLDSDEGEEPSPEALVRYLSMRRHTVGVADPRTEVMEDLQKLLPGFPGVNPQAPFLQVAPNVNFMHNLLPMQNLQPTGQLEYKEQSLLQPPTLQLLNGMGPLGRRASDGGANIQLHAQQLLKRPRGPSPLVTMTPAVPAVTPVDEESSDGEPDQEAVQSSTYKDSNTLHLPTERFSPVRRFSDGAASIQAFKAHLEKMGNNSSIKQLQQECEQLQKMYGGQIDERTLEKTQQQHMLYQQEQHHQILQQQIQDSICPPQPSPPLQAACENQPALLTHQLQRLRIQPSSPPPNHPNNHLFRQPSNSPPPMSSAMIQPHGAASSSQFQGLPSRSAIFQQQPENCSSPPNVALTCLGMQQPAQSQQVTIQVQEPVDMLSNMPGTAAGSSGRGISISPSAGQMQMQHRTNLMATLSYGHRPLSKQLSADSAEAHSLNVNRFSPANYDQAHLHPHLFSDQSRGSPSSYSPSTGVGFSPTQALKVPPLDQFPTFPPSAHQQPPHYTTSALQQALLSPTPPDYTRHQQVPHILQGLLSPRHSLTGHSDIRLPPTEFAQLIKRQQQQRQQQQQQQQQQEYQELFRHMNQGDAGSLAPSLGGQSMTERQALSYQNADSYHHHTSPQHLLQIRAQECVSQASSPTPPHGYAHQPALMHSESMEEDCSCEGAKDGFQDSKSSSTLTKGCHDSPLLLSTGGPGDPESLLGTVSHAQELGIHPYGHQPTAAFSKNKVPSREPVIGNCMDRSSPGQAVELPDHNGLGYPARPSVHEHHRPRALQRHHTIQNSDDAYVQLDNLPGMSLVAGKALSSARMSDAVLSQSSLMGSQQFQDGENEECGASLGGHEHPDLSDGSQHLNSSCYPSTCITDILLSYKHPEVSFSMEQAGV
Tyrosine-protein kinase Fyn (Homo sapiens), sequence (P06241 2-537 limits assumed): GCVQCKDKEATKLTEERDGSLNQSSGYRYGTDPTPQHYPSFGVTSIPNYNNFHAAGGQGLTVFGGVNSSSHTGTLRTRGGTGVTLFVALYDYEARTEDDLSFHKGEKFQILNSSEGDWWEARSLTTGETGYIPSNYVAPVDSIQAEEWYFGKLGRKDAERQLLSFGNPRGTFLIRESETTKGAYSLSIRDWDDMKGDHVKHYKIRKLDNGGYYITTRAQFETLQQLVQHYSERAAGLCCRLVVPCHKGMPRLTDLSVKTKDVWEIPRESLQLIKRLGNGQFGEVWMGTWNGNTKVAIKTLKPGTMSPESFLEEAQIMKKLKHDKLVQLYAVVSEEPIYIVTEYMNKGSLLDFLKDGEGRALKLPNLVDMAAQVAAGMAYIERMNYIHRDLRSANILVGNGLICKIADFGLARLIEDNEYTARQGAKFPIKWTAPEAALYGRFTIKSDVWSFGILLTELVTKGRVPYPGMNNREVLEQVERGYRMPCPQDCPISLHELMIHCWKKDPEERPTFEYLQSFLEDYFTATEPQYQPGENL
Cyclin-dependent kinase 6 (Homo sapiens), sequence (Q00534 whole entry): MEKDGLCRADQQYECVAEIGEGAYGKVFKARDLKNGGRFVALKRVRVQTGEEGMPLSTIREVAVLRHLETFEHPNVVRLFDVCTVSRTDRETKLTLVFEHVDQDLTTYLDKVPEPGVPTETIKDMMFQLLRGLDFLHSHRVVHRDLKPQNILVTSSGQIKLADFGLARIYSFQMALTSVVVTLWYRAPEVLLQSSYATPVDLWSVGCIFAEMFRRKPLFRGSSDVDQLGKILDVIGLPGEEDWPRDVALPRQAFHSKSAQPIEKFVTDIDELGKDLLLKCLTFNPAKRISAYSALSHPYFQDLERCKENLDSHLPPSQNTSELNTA
Cyclin-dependent kinase 11B (Homo sapiens), sequence (P21127 whole entry): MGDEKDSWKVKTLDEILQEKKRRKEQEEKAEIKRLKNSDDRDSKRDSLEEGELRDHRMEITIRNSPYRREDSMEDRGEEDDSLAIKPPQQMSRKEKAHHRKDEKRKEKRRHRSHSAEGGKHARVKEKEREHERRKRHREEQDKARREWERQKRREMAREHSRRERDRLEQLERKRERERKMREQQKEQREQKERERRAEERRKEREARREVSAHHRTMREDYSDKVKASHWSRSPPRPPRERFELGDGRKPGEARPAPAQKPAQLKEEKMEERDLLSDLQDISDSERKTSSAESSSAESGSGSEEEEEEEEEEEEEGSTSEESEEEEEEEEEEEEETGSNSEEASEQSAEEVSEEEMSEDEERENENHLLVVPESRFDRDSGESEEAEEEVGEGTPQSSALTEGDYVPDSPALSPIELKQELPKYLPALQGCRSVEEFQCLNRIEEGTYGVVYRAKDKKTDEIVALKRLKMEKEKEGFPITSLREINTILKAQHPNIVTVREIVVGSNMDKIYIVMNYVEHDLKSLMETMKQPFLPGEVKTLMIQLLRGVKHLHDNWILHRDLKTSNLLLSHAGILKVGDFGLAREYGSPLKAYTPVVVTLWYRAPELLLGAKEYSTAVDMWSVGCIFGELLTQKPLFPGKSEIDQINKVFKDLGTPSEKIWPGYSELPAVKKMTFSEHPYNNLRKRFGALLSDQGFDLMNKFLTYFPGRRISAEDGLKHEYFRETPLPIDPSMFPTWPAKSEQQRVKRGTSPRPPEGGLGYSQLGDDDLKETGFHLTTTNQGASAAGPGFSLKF
Ephrin type-A receptor 2, sequence (P29317 whole entry): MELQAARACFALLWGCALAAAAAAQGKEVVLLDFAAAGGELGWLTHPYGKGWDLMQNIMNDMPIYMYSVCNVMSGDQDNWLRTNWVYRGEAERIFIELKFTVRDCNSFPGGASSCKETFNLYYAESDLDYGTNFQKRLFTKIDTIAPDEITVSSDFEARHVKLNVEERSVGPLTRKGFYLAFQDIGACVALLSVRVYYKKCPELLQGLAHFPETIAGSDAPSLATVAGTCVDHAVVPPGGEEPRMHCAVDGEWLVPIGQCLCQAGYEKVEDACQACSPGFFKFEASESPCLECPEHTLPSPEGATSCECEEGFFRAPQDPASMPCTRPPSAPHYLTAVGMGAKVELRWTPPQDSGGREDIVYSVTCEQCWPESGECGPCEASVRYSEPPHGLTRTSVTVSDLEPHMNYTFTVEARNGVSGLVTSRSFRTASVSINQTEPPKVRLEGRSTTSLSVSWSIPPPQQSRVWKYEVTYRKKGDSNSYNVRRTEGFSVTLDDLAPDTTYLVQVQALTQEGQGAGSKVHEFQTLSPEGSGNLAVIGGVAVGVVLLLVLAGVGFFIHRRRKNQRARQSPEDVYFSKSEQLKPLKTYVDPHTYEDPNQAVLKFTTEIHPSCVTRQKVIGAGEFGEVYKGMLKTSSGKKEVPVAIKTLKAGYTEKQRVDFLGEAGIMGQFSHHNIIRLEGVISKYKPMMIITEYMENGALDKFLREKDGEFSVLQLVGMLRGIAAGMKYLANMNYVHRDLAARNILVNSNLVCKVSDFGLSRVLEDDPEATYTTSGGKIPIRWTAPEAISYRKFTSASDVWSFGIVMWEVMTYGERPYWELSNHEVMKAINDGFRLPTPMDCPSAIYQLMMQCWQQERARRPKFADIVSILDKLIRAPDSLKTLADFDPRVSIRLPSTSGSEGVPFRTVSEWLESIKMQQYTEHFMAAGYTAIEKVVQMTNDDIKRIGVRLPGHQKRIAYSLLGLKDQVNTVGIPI

SMILES	inhibition [1]	inhibition [2]	inhibition [3]	inhibition [4]	inhibition [5]	inhibition [6]	inhibition [7]	inhibition [8]	inhibition [9]	inhibition [10]	inhibition [11]	inhibition [12]	inhibition [13]	inhibition at 0.05 µM [14]
CNc1cc(Oc2cc(C(=O)Nc3cc(-n4cnc(C)c4)cc(C(F)(F)F)c3)ccc2C)ncn1	18.4%	inactive												
CNc1cc(Oc2cc(C(=O)Nc3cc(N4CCN(C)CC4)cc(C(F)(F)F)c3)ccc2C)ncn1	7%		69.2%											
CCN1CCN(Cc2ccc(NC(=O)c3ccc(C)c(Oc4ccnc5[nH]ccc45)c3)cc2C(F)(F)F)CC1		Active	16.1%	90.3%	90.3%	36.5%	4.9%	6.3%	12.7%	3.9%	-3.8%	39.8%	37%	-7.2%
CCN1CCN(Cc2ccc(NC(=O)c3ccc(C)c(/C=C/c4cnc5[nH]ccc5c4OC)c3)cc2C(F)(F)F)CC1				76.9%	76.9%	72.6%	13.3%	-9.5%	21.5%	11.4%	-5.2%	40.3%	8.6%	-27%
